From ChEMBL document CHEMBL4665714 (Bioorg Med Chem Lett, 2020)
The source made the active and inactive calls. The rule behind the calls is not given here.

What was measured:
[1] = target: Retinoid isomerohydrolase (Bos taurus, UniProt Q28175); assay: (§1) Inhibition of RPE65 in bovine RPE microsomes assessed as reduction in 11-cis-retinol production using all-trans-retinol as substrate pre-incubated with enzyme for 5 mins followed by further incubation with all-trans-retinol for 1 hr by normal phase HPLC analysis; set-up: species or system Retina, Microsome
In short: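 All-trans-retinol added to the enzyme mixture and incubated 1 h at 37 °C. Quenched with methanol and extracted into hexane. Inhibition taken from the fall in 11-cis-retinol production.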

ARPE-19 [2] = assay: Cytoprotective activity against human ARPE-19 cells assessed as reduction in all-trans-retinal induced cytotoxicity at 18 to 90 uM incubated for 6 hrs in presence of all-trans-retinal by CellTiter-Glo luminescent cell viability assay; type: functional, cell-based; conditions: dose microM 18-90, time 6.0 hrs
[3] = target: Retinoid isomerohydrolase (Bos taurus) (UniProt Q28175); assay: as §1, with “Potency index, ratio of (R)-MB001 EC50 to test compound EC50 for inhibition” for “Inhibition”; conditions: Retina, Microsome, time 65.0 min
ARPE-19 [4] = assay: Cytoprotective activity against human ARPE-19 cells assessed as reduction in all-trans-retinal induced cytotoxicity by measuring cell surveillance rate at 90 uM incubated for 6 hrs in presence of all-trans-retinal by CellTiter-Glo luminescent cell viability assay relative to control; type: functional
In short: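 ARPE-19 (human RPE line) cells given test agent at 18, 45 or 90 μM together with all-trans-retinal 385 μM. Incubated 6 h at 37 °C, then viability read by CellTiter-Glo luminescence. Mean ±SE, n=3, t-test.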

Retinoid isomerohydrolase, sequence (Q28175 whole entry): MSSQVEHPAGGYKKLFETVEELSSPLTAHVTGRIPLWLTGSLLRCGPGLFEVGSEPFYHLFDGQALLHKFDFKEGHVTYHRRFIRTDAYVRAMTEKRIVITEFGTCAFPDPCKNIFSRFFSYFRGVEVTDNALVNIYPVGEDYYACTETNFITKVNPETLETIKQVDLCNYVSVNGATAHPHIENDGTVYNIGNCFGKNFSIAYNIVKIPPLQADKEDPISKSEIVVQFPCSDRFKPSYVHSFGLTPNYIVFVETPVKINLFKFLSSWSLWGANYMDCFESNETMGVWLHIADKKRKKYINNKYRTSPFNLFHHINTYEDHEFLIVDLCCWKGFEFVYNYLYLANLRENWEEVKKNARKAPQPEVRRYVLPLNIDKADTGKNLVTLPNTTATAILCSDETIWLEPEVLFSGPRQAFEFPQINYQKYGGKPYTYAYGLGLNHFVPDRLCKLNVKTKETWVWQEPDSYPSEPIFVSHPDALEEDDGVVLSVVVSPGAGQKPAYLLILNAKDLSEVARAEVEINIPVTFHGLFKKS
Retinoid isomerohydrolase (Bos taurus), sequence (Q28175 2-533 limits assumed): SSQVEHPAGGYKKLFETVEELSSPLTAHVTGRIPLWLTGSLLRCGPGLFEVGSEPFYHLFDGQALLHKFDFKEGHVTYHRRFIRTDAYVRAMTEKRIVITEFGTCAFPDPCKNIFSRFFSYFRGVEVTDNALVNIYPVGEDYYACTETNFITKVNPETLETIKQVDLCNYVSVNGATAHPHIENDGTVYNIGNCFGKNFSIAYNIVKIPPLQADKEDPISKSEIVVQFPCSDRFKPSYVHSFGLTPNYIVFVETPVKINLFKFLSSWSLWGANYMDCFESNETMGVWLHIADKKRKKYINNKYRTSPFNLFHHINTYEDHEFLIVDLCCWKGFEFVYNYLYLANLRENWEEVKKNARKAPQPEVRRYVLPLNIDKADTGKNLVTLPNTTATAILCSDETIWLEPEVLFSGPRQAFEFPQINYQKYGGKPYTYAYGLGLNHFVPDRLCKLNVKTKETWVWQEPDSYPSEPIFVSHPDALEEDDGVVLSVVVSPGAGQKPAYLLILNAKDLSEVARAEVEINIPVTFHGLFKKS

In the case of `CC1=C(COc2cccc([C@H](O)CCN)c2)C(C)(C)CCC1`, the EC50 [1] is reported as 0.323 µM and the Activity (ARPE-19 [2]) is reported as “Active”.
With `NCCC(O)c1cccc(OCC(CCCF)CCCF)c1` (racemic) [listing 1 of 2 here] the EC50 [1] was 0.166 µM.
For `NCCC(O)c1cccc(OCC(CCCF)CCCF)c1` (racemic) [listing 2 of 2 here], the Ratio EC50 [3] was 2 and the Activity (ARPE-19 [2]) was “Active”.
`NCCC(O)c1cccc(OCC(CCCF)CCCF)c1` (stereo in doubt; 14) [listing 1 of 2 here] gave an EC50 [1] of 0.196 µM and an Activity (ARPE-19 [4]) of 100%.
In the case of `NCCC(O)c1cccc(OCC(CCCF)CCCF)c1` (stereo in doubt; 14) [listing 2 of 2 here], the Ratio EC50 [3] is reported as 2 and the Activity (ARPE-19 [2]) is reported as “Active”.
